High-throughput results as filed in PubChem BioAssay.
Rows were chosen to be rich in hits. Some 12% of all compounds tested hit in one or more screens of this group.
Dynein transport: dynein cargo transport inhibition. AID 1381. 220,000 tested, 0.47% active. z-score, hits read low. 3617.4 mouse cells, GR-EGFP nuclear translocation imaging; test concentration mostly 20 µM; stimulated with dexamethasone, 1 µM; active compounds read low;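 active = plate z-score of nuclear minus cytoplasmic receptor signal below a set negative limit, without overly bright fluorescence or cell loss, cut at about -3.5 in these data, passing the limit was not always enough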;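 note: z-score of nuclear minus cytoplasmic ring GR-EGFP intensity difference per well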
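medium = tetracycline-free induction medium containing charcoal-stripped FBS | also added = 1.0 µM final dexamethasone stimulus | schedule = 48 h induction, 1 h compound, 30 min dex at 37 °C | technique = fixed, Hoechst-stained cells imaged at 10x for EGFP | measure = GR-EGFP nuclear translocation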
CHOP inh: CHOP inhibition in unfolded protein response; CHO-K1 CHOP-promoter luciferase, tunicamycin-induced, 15-18 h; inhibition, % at 10 µM; 220,000 tested, 3.8% active; AID 2732;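 active = compounds that reduced the stress-induced luciferase reporter signal by more than about 70% of percent inhibition, limit read from the data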
Lmaj promast: Leishmania major promastigote growth inhibition; 200,000 tested, 9% active; Leishmania major promastigotes, resazurin fluorescence viability; inhibition, % at 10 µM; in the data active = inhibition above about 50%;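 note: promastigotes grown with compound for 44 hours at 28 °C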
Autophagy mod: modulators of autophagy; calls only at 10 µM (by protocol); MEF GFP-LC3 puncta imaging; test concentration mostly 10 µM; 190,000 tested, 0.98% active;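 active = percentage of spot-positive cells more than 3 SD above its plate mean, without a fluorescence outlier flag or 80% toxicity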
MT stabilize HCS: microtubule stabilizers in HeLa cells; HeLa tubulin immunostaining HCS, 24 h; share of cells brighter than vehicle mean+2SD; % tubulin-high responders, % at 10 µM; 200,000 tested, 0.83% active; AID 2205;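 active = plate Z-score above 3 for both tubulin-high and condensed-nucleus cell shares, with cell loss under 80%, at 10 µM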;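 note: anti alpha tubulin signal scored within the nucleus-defined area of each cell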
b-catenin transl: beta-catenin nuclear translocation modulation; nuclear translocation activity, % at 5 µM; HeLa beta-catenin nuclear translocation, immunofluorescence imaging; AID 1665; 190,000 tested, 0.3% active;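 active = nuclear translocation activity above 50% at 5 µM, with a well cell count of 50 or more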;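 note: per-cell ratio of nuclear to cytoplasmic median beta-catenin stain intensity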
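Technique: fluorescence imaging of beta-catenin antibody stain plus DAPI / Material: human HeLa cell line / Incubation: compound treatment 24 h, 37°C, 5% CO2 / Read-out basis: % activation of per-cell nuclear versus cytoplasmic median beta-catenin signal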
Large screens that a line does not name were inactive; ! = not active in a repeat.

COCCN(C(=S)Nc1c(C)cc(C)cc1C)C(C)c1cccnc1 (centres undefined)	Lmaj promast 89
COC(=O)c1cccc(CSc2nnc(C)s2)c1	none
COc1ccc(NC(=O)/C(C#N)=C/C=C/c2ccco2)cc1	MT stabilize HCS 24
CCOC(=O)c1c(C)n(C)c2cc(Br)c(OC)cc12	none
O=c1c2c3nc4ccccc4nc3n(Cc3ccccc3)c2ncn1Cc1ccco1	CHOP inh 74
CCOC(=O)c1ccccc1NC1c2ccccc2C(=O)N1c1ccc(C)cn1 (centres undefined)	CHOP inh 85
Cc1cc(C)n(-c2nc(NCCN(C)C)c3c4c(sc3n2)COC(C)(C)C4)n1	none (no result: Lmaj promast, Autophagy mod, MT stabilize HCS)
CCCC(=O)N1CCN(c2ccc(NC(=O)c3cccs3)cc2)CC1	none
O=C(Nc1ccc(S(=O)(=O)Nc2ncccn2)cc1)c1cccc(S(=O)(=O)N2CCCC2)c1	none (no result: Lmaj promast, Autophagy mod, MT stabilize HCS)
COC(=O)c1cc(OC)c(OC)cc1NC(=O)c1cccc(C)c1	CHOP inh 70
COc1ccc(CN2CCN(S(=O)(=O)c3ccc(NC(C)=O)cc3)CC2)c(OC)c1OC	none
Cc1cccc(NC(=O)C(=O)NCCCc2ccccc2)c1	none
Clc1ccc(C[n+]2cc(-c3ccccc3)n3c2CCC3)cc1Cl	Lmaj promast 99
C=C(C)CSc1nc(C)c(Cc2ccccc2)c(=O)[nH]1	CHOP inh 75.8 (no result: b-catenin transl)
CCc1ccc(C(=O)COC(=O)CNC(=O)c2ccc(N3C(=O)c4ccccc4C3=O)cc2)cc1	none
COc1ccc2c(C)cc(N3CCN(c4ccc(F)cc4)CC3)nc2c1	Lmaj promast 87
NC(=O)c1ccc(C(F)(F)F)n(Cc2ccccc2Cl)c1=O	CHOP inh 92
COc1ccc(C)cc1NCC(=O)Nc1ccc(C(C)(C)C)cc1	CHOP inh 70
COc1cc(NC(=O)c2ccc(COc3ccccc3Br)o2)cc(OC)c1OC	Lmaj promast 68
Cc1ccc(C(=O)Nc2nnc(-c3ccco3)o2)cc1	none
O=C(Nc1cc(S(=O)(=O)N2CCCC2)ccc1OCC(F)(F)F)c1ccccc1F	none
O=C(Nc1cccc(Cl)c1N1CCCC1)c1cc2ccccc2o1	none
COc1ccc(C/C(N)=N/OC(=O)C(c2ccccc2)c2ccccc2)cc1OC	Lmaj promast 65
Clc1ccc2nc(-c3ccccn3)c(Nc3ccc4c(c3)OCO4)n2c1	Lmaj promast 100
CCc1nnc(NC(=O)C2CCN(c3nc(C)cc(C)n3)CC2)s1	none
O=C(CCCN1C(=O)c2ccccc2C1=O)NCCCn1ccnc1	none
O=C(Cc1ccccc1)Nc1cc(Cl)ccc1Sc1ccccc1	Lmaj promast 59.8 (no result: b-catenin transl)
Cc1ccc(S(=O)(=O)N(C)c2ccccc2C(=O)NC2CCCC2)cc1	none
COc1cc(CN2CCC(N3CCC(C(=O)N4CCCC4)CC3)CC2)cc2c1OCO2	none
Cc1ccc(NC2c3ncccc3C(=O)N2C2CCCCC2)cc1C (centres undefined)	none
O=C(CSc1ccccc1)NCCCN1CCOCC1	Lmaj promast 77
CN(C)CCOc1ccc(C(C)(C)c2ccccc2)cc1	Lmaj promast 72
Cc1cc(Cl)c(S(=O)(=O)Nc2cccc(O)c2)cc1OCC(N)=O	Lmaj promast 53
COC(=O)c1c(C)oc2ccc(N(C(=O)c3ccncc3)S(=O)(=O)c3ccc(C)cc3C)cc12	MT stabilize HCS 14
COCC(C)n1c(SCc2nc3ccccc3c(=O)[nH]2)nc2ccccc2c1=O (centres undefined)	none
Cc1ccc(/C=C/C(=O)Nc2nnc(C)s2)o1	Lmaj promast 55
COC(=O)c1c(NC(NC(=O)C(C)C)C(Cl)(Cl)Cl)sc2c1CCC2 (centres undefined)	Lmaj promast 53.3
CC(Cc1ccccc1)NC(=S)CN1CCCC1=S (centres undefined)	none (no result: Lmaj promast, Autophagy mod, MT stabilize HCS)
